The values below come from article PMC9199349 (ACS chemical biology, 2020).

pIC50: −log10 of the molar value. Entries after “also recorded” stand apart in the source; their conditions may differ. Read-outs that look alike come from different tables or passages of the source.

One data set deals with Pseudomonas aeruginosa. Particulars: mice infected with Pseudomonas aeruginosa; cited from earlier work.
For data set [1], the system named is other BER enzymes / other DNA glycosylases. Conditions: cited from earlier work.
Another data set deals with OGG1. Conditions: read-out: IC50 OGG1, cited from earlier work.
The subject of the next data set is HeLa cells. Conditions: LC-MS/MS with isotope-dilution; cited from earlier work.
In the next data set the target is human OGG1 (Homo sapiens, UniProt O15527). In kind it is biochemical. Conditions: for inhibition of excision of 8-OH-Gua by OGG1 / inhibition of excision of FapyAde by OGG1: inhibitor 10 μmol/L, genomic DNA, GC-MS/MS; for inhibition at 10 µM: read-out: inhibition of excision of FapyGua by OGG1. In a few lines: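 Test compound was dissolved in DMSO and added to the reaction mixture of human OGG1 with genomic DNA carrying multiple oxidatively-induced lesions. It was screened at 10 μmol/L, then tested from 0.05 to 10 μmol/L. Excised 8-OH-Gua, FapyGua and FapyAde were quantified by isotope-dilution GC-MS/MS. Controls were no enzyme, no inhibitor, and DMSO alone. Standard deviations were given; significance was set at p < 0.05.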
Sequence of human OGG1 (O15527 whole entry): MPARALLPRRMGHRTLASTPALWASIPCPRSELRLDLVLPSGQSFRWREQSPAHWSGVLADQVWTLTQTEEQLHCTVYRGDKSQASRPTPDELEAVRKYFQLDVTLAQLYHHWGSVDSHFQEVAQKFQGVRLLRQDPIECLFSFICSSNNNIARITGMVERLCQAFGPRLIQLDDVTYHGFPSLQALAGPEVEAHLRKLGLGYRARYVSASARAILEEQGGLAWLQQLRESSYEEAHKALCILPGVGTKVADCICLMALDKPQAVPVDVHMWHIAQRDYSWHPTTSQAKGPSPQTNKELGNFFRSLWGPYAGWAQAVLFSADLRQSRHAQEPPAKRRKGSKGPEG

The next data set has as its system HEK293T and HeLa cells. Particulars: cited from earlier work.
The subject of a further data set is MTH1. Conditions: read-out: IC50 MTH1; dual inhibitor; cited from earlier work.
Setting [2] is: highest concentration of 100 μmol/L.

As to `NC(=O)c1cccc(-c2ccc(S(=O)(=O)Nc3ccc4c(c3)N(C(=O)C3CC3)CCC4)cc2)c1` [SU0268, 4’-(N-(1-(cyclopropanecarbonyl)-1,2,3,4-tetrahydroquinolin-7-yl)sulfamoyl)-[1,1’-biphenyl]-3-carboxamide], the “inflammation and mortality / survival” value with Pseudomonas aeruginosa was “reduced both inflammation and proinflammatory cytokines, and improved animal survival; also recorded: efficacy in reducing inflammation and mortality”. Further, in data set [1], the “selectivity for OGG1 over other BER enzymes” value is reported as “selective for inhibiting OGG1 over other BER enzymes”. In addition, the pIC50 in the data set on OGG1 (fluorogenic assay of 8-OH-Gua excision) was 7.23. For the same compound, in the data set on HeLa cells, the “level of 8-OH-Gua in DNA” value was “increase the level of 8-OH-Gua in DNA”. Further, on human OGG1, the “inhibition of excision of 8-OH-Gua by OGG1” value is given as “strongly inhibited”, the “inhibition of excision of FapyAde by OGG1” value is given as “quite significant” and the inhibition at 10 µM is about 60%. The toxicity entry with HEK293T and HeLa cells (concentrations up to 10 μmol/L) was “little or no toxicity”. Further, the toxicity result with HEK293T and HeLa cells (setting [2]) is “moderate toxicity”.

Regarding `Cc1cnc(N)nc1OCCNC(=O)c1cccc(-c2ccc(S(=O)(=O)Nc3ccc4c(c3)N(C(=O)C3CC3)CCC4)cc2)c1` [SU0383, N-(2-((2-Amino-5-methylpyrimidin-4-yl)oxy)ethyl)-4’-(N-(1-(cyclopropanecarbonyl)-1,2,3,4-tetrahydroquinolin-7-yl)sulfamoyl)-[1,1’-biphenyl]-3-carboxamide], the pIC50 in the data set on OGG1 (dual inhibitor) was 6.31. Also, on human OGG1, the “inhibition of excision of 8-OH-Gua by OGG1” value is “significant inhibition”, the “inhibition of excision of FapyAde by OGG1” value is given as “quite significant” and the inhibition at 10 µM is about 30%. In the data set on HEK293T and HeLa cells (concentrations up to 10 μmol/L), the toxicity entry was “little or no toxicity”. Also, the toxicity entry in the data set on HEK293T and HeLa cells (setting [2]) is listed as “moderate toxicity”. Moreover, the pIC50 in the data set with MTH1 is 7.47.

One may read the pIC50 as the IC50 on a negative log10 scale, so that one unit is a factor of ten. What is called inhibition is the share of the control response that was lost under treatment.
